Measured values: ChEMBL document CHEMBL3808299 (J Med Chem, 2016)
Active and inactive are the calls of the source. The calls are words filed in the database; no cut-off is given here.

Experiments:
[1] = Inhibition of hedgehog pathway in mouse C3H10T1/2 cells assessed as Gli1 mRNA expression at 1 uM after 24 hrs by qPCR method; format: cell-based; set-up: scale not given: the % may be the effect or the level left; settings: C3H 10T1/2
Summary of the method: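 C3H10T1/2 mouse embryonic fibroblasts were stimulated with recombinant mouse Sonic Hedgehog (C25II) and co-treated with compound at 1 μM for 24 h. Endogenous Gli1 mRNA was measured by qPCR and expressed as % of the Hh-ligand-only control (100%).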

[2] = tested on: HUVEC; experiment: Antiproliferative activity against HUVEC assessed as inhibition of VEGF induced cell proliferation after 72 hrs by MTS assay; format: functional; settings: Homo sapiens
Summary of the method: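 HUVECs were seeded at 3,000 cells/well, attached overnight, then treated with varying drug concentrations. Metabolic activity was read with MTS/PMS after 72 h. GI50 is the mean ± SEM of at least two separate experiments run in triplicate.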

[3] = Inhibition of hedgehog pathway in mouse C3H10T1/2 cells assessed as downregulation of Gli1 mRNA expression after 24 hrs by qPCR method; format: cell-based; settings: C3H 10T1/2, 24 h
Summary of the method: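 Hh-ligand-stimulated C3H10T1/2 cells (recombinant mouse Sonic Hedgehog C25II) were exposed to a concentration series of compound for 24 h. Gli1 mRNA was read by qPCR. IC50 is the mean ± SEM of at least two separate experiments in triplicate.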

[4] = Inhibition of hedgehog pathway in mouse ASZ cells assessed as downregulation of Gli1 mRNA expression after 48 hrs by qPCR method; format: cell-based
Summary of the method: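 ASZ murine BCC cells, whose Hh signaling is constitutively active through a heterozygous PTCH1 mutation, got no added agonist. They were treated with a concentration series for 48 h and Gli1 mRNA was quantified by qPCR. IC50 is the mean ± SEM of at least two separate experiments in triplicate.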

[5] = Antiproliferative activity against mouse MERP MB cells assessed as cell growth inhibition using methyl-[3H]thymidine after 48 hrs by liquid scintillation spectrophotometry; format: functional; settings: Medulloblastoma cell
Summary of the method: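 Primary MB cells isolated from Math1-Cre-ER;Ptc fl/fl (MERP) mouse tumours were cultured in vitro and exposed to compound for 48 h to measure proliferation. GI50 is the mean ± SEM of at least two separate experiments in triplicate.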

[6] = Inhibition of hedgehog pathway in mouse MERP MB cells assessed as downregulation of Gli1 mRNA expression after 48 hrs by qPCR method; format: cell-based
Summary of the method: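 Primary medulloblastoma cells from Math1-Cre-ER;Ptc fl/fl mice were incubated with compound for 48 h. Gli1 mRNA was measured by qPCR. IC50 is the mean ± SEM of two separate experiments.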

[7] = tested on: HUVEC; experiment: Antiangiogenic activity against HUVEC assessed as inhibition of total tube length at 10 uM after 16 hrs by inverted microscopy; format: functional; settings: Homo sapiens
Summary of the method: (§1)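 HUVECs in M199 with 1% FBS and penicillin/streptomycin, 50,000 cells per well, on Matrigel diluted 1:1 with DMEM and set at 37°C. Cells attached for 20-30 min, then got DMSO, suramin (10 uM) or drug at 10, 1 or 0.1 μM for 16 h. Eight phase-contrast fields per well were imaged. Total tube length and junctions were scored relative to DMSO (100%). Each assay was repeated at least three times.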

[8] = tested on: HUVEC; experiment: Antiangiogenic activity against HUVEC assessed as inhibition of total tube junctions at 10 uM after 16 hrs by inverted microscopy; format: functional; settings: Homo sapiens; summary of the method: as §1
[9] = molecular target: Cytochrome P450 3A4 (Homo sapiens, UniProt P08684); experiment: Inhibition of CYP3A4 in human liver microsomes using testosterone as substrate after 10 mins by LC/MS/MS analysis; format: ADME
[10] = tested on: HUVEC; experiment: Antiangiogenic activity against HUVEC assessed as inhibition of total tube length at 1 uM after 16 hrs by inverted microscopy; format: functional, cell-based; settings: Homo sapiens; summary of the method: as §1
[11] = tested on: HUVEC; experiment: Antiangiogenic activity against HUVEC assessed as inhibition of total tube junctions at 1 uM after 16 hrs by inverted microscopy; format: functional, cell-based; settings: Homo sapiens; summary of the method: as §1
[12] = Inhibition of hedgehog pathway in mouse Shh-Light2 cells after 46 hrs by luciferase reporter gene assay; format: cell-based; settings: Shh Light2, 46 h
[13] = tested on: HUVEC; experiment: Antiproliferative activity against HUVEC assessed as inhibition of VEGF induced cell proliferation using methyl-[3H]thymidine after 36 hrs; format: functional, cell-based; settings: Homo sapiens

Cytochrome P450 3A4, sequence (P08684 whole entry): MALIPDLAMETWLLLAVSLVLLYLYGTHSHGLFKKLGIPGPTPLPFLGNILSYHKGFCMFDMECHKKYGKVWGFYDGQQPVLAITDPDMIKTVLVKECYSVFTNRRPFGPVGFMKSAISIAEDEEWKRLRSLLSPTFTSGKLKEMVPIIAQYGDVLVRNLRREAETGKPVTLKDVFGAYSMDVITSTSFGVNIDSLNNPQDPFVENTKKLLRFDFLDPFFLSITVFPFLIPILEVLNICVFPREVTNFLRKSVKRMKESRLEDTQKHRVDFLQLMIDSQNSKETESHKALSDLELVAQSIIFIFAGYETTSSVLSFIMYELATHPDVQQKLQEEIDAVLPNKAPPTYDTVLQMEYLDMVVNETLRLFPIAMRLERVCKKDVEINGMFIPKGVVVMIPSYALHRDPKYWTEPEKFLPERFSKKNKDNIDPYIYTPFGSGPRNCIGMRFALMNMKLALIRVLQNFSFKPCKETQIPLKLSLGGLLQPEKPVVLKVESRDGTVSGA

Compound	Activity [1] [%]	GI50 [2] [nM]	IC50 [3] [nM]	IC50 [4] [nM]	further results
CCC(C)n1ncn(-c2ccc(N3CCN(c4ccc(OCC5COC(C)(Cn6cncn6)O5)cc4)CC3)cc2)c1=O (stereo not given)	61.4	18400			
CC[C@@H]([C@H](C)O)n1ncn(-c2ccc(N3CCN(c4ccc(OC[C@@H]5CO[C@@](Cn6cncn6)(c6ccc(F)cc6F)C5)cc4)CC3)cc2)c1=O [POSACONAZOLE]		1600	140	540	
CC[C@@H](C)n1ncn(-c2ccc(N3CCN(c4ccc(OCC5COC(Cn6cncn6)(c6ccc(Cl)cc6Cl)O5)cc4)CC3)cc2)c1=O (stereo not given in full)	3	1700	140	160	
CC[C@H](C)n1ncn(-c2ccc(N3CCN(c4ccc(OCC5COC(Cn6cncn6)(c6ccc(Cl)cc6Cl)O5)cc4)CC3)cc2)c1=O (stereo not given in full)	6.9	2500	160	140	
CC[C@H](C)n1ncn(-c2ccc(N3CCN(c4ccc(OC[C@@H]5CO[C@](C)(c6ccc(Cl)cc6Cl)O5)cc4)CC3)cc2)c1=O		2500	1850	150	GI50 [5]: 390 nM; IC50 [6]: 260 nM
CCC(C)n1ncn(-c2ccc(N3CCN(c4ccc(OCC5COC(Cn6cncn6)(c6ccccc6)O5)cc4)CC3)cc2)c1=O (stereo not given)	13.1	8300	420	450	
CC[C@H](C)n1ncn(-c2ccc(N3CCN(c4ccc(OC[C@@H]5CO[C@@](C)(c6ccc(Cl)cc6Cl)O5)cc4)CC3)cc2)c1=O		18300	470	380	
CC[C@@H](C)n1ncn(-c2ccc(N3CCN(c4ccc(OC[C@H]5CO[C@@](C)(c6ccc(Cl)cc6Cl)O5)cc4)CC3)cc2)c1=O		65000	6600	2800	
Cc1ccc(C(=O)Nc2ccc(S(=O)(=O)O)c3cc(S(=O)(=O)O)cc(S(=O)(=O)O)c23)cc1NC(=O)c1cccc(NC(=O)Nc2cccc(C(=O)Nc3cc(C(=O)Nc4ccc(S(=O)(=O)O)c5cc(S(=O)(=O)O)cc(S(=O)(=O)O)c45)ccc3C)c2)c1 [SURAMIN]					inhibition at 10 µM [7]: 51.9%; inhibition at 10 µM [8]: 57.6%
CC[C@@H](C)n1ncn(-c2ccc(N3CCN(c4ccc(OC[C@H]5CO[C@](C)(c6ccc(Cl)cc6Cl)O5)cc4)CC3)cc2)c1=O		12100	540	130	inhibition [7]: inactive; inhibition [8]: inactive
CCCn1ncn(-c2ccc(N3CCN(c4ccc(OCC5COC(Cn6cncn6)(c6ccc(Cl)cc6Cl)O5)cc4)CC3)cc2)c1=O (stereo not given)	58.5	4700			
CC[C@H](C)n1ncn(-c2ccc(N3CCN(c4ccc(OC[C@H]5CO[C@@](C)(c6ccc(Cl)cc6Cl)O5)cc4)CC3)cc2)c1=O		78300	> 10000	550	
Nc1ccc(N2CCN(c3ccc(OCC4COC(Cn5cncn5)(c5ccc(Cl)cc5Cl)O4)cc3)CC2)cc1 (stereo not given)	6.1	42700	160	120	GI50 [5]: 900 nM
CC[C@H](C)n1ncn(-c2ccc(N3CCN(c4ccc(OC[C@H]5CO[C@](C)(c6ccc(Cl)cc6Cl)O5)cc4)CC3)cc2)c1=O		7700	1100	2500	
CCCn1ncn(-c2ccc(N3CCN(c4ccc(OC[C@H]5CO[C@](C)(c6ccc(Cl)cc6Cl)O5)cc4)CC3)cc2)c1=O		84100	> 10000	200	GI50 [5]: 22400 nM
O=c1[nH]ncn1-c1ccc(N2CCN(c3ccc(OCC4COC(Cn5cncn5)(c5ccc(Cl)cc5Cl)O4)cc3)CC2)cc1 (stereo not given)	1.1	5800	43	120	
CCC(C)n1ncn(-c2ccc(N3CCN(c4ccc(O)cc4)CC3)cc2)c1=O (stereo not given)	45.7	> 100000			
CCC(C)n1ncn(-c2ccc(N3CCN(c4ccc(OCC5COC(C)(c6ccc(Cl)cc6Cl)O5)cc4)CC3)cc2)c1=O (stereo not given)	17.8	23800	140	170	IC50 [9]: > 10000 nM; inhibition [10]: Active; inhibition [11]: Active
O=[N+]([O-])c1ccc(N2CCN(c3ccc(OCC4COC(Cn5cncn5)(c5ccc(Cl)cc5Cl)O4)cc3)CC2)cc1 (stereo not given)	1.5	8400	130	90	
CCC(C)n1ncn(-c2ccc(N3CCN(c4ccc(OCC5COC(Cn6cncn6)(c6ccc(Cl)cc6Cl)O5)cc4)CC3)cc2)c1=O (stereo not given) [ITRACONAZOLE]	1.7	400	63	140	GI50 [5]: 440 nM; IC50 [6]: 390 nM; inhibition [10]: Active; inhibition [11]: Active; IC50 [12]: 690 nM; IC50 [13]: 160 nM
CCCn1ncn(-c2ccc(N3CCN(c4ccc(OC[C@H]5CO[C@@](C)(c6ccc(Cl)cc6Cl)O5)cc4)CC3)cc2)c1=O		24900	> 10000	540	
CCC(C)n1ncn(-c2ccc(N3CCN(c4ccc(OC[C@H]5CO[C@@](C)(c6ccc(Cl)cc6Cl)O5)cc4)CC3)cc2)c1=O (relative stereo)		3690	850	71	GI50 [5]: 2900 nM
CC[C@@H](C)n1ncn(-c2ccc(N3CCN(c4ccc(OC[C@@H]5CO[C@](C)(c6ccc(Cl)cc6Cl)O5)cc4)CC3)cc2)c1=O		12800	2400	24	GI50 [5]: 1000 nM; IC50 [6]: 290 nM; inhibition [7]: inactive; inhibition [8]: inactive
CCCn1ncn(-c2ccc(N3CCN(c4ccc(OC[C@@H]5CO[C@](C)(c6ccc(Cl)cc6Cl)O5)cc4)CC3)cc2)c1=O		49900	> 10000	1400	
CCC(C)n1ncn(-c2ccc(N3CCN(c4ccc(OCC5COC(C)(C)O5)cc4)CC3)cc2)c1=O (stereo not given)	71.4	> 100000			
CC[C@@H](C)n1ncn(-c2ccc(N3CCN(c4ccc(OC[C@@H]5CO[C@@](C)(c6ccc(Cl)cc6Cl)O5)cc4)CC3)cc2)c1=O		53200	190	22	GI50 [5]: 600 nM; IC50 [6]: 190 nM
CCCn1ncn(-c2ccc(N3CCN(c4ccc(OC[C@@H]5CO[C@@](C)(c6ccc(Cl)cc6Cl)O5)cc4)CC3)cc2)c1=O		26500	4100	1300	
CCC(C)n1ncn(-c2ccc(N3CCN(c4ccc(OC[C@@H]5CO[C@@](C)(c6ccc(Cl)cc6Cl)O5)cc4)CC3)cc2)c1=O (stereo not given in full)		3320	91	77	GI50 [5]: 2000 nM
